In one data set the target is Histone deacetylase 1 (Homo sapiens, UniProt Q13547). Put plainly: Inhibition of human recombinant HDAC1. Put shortly:
(§1)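 Recombinant HDAC isoforms incubated with acetyl-lysine tripeptide–AMC substrate (mimics histone H4 K12), or trifluoroacetyl-lysine-AMC for class IIa enzymes, each substrate at its Km; trypsin cleavage of deacetylated product releases fluorescent AMC. IC50 from two experiments in duplicate, mean ± SD.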

The target in another data set is Histone deacetylase 2 (Homo sapiens, UniProt Q92769). The data set can be described thus: Inhibition of human recombinant HDAC2. The procedure, abridged:
as §1

Another data set has as its target Histone deacetylase 3 (Homo sapiens, UniProt O15379). Put plainly: Inhibition of human recombinant HDAC3. The procedure, abridged: as §1
The next data set deals with T1, Histone deacetylase 8 (Homo sapiens, UniProt Q9BY41).
T1 sequence (Q9BY41 whole entry): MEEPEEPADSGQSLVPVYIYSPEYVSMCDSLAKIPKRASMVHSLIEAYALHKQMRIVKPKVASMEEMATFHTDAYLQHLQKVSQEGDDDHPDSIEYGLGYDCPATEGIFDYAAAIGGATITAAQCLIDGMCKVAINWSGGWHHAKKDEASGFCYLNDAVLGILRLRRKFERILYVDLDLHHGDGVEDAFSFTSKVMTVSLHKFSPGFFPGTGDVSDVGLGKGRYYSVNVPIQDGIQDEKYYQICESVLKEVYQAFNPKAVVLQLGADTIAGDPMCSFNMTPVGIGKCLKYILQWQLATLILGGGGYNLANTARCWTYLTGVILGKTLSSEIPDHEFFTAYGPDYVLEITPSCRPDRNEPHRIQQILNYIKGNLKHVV
Put plainly: Inhibition of human recombinant HDAC8. Put shortly:
as §1

The target of the next data set is Histone deacetylase 4 (Homo sapiens, UniProt P56524). The data set can be described thus: Inhibition of human recombinant HDAC4. Put shortly:
as §1

The target in another data set is Histone deacetylase 5 (Homo sapiens, UniProt Q9UQL6). The data set can be described thus: Inhibition of human recombinant HDAC5. Put shortly:
as §1

Another data set has as its target T2, Histone deacetylase 7 (Homo sapiens, UniProt Q8WUI4).
T2 sequence (Q8WUI4 whole entry): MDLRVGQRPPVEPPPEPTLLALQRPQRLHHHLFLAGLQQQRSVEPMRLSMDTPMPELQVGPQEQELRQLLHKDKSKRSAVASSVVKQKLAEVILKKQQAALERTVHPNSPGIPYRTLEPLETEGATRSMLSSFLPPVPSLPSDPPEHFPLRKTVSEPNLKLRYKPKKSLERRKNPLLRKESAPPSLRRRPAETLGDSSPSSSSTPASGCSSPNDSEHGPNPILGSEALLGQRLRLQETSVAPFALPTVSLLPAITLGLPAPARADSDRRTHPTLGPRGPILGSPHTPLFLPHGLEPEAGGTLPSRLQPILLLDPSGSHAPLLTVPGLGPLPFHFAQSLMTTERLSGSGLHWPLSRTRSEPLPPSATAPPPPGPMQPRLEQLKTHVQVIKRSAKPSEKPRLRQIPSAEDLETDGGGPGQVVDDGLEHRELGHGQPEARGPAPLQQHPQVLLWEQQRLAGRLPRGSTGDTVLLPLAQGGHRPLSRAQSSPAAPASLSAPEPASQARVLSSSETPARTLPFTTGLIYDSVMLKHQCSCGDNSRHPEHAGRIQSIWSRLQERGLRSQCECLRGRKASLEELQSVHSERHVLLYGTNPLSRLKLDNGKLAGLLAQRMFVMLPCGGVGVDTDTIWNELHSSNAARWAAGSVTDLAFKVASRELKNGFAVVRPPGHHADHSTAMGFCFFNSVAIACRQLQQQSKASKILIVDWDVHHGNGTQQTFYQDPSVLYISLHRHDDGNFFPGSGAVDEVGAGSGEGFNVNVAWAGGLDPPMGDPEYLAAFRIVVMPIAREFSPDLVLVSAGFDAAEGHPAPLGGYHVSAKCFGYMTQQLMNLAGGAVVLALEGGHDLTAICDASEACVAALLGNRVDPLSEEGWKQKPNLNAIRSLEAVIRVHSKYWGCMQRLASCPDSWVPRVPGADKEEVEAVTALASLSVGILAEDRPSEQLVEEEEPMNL
The data set can be described thus: Inhibition of human recombinant HDAC7.

A further data set concerns the target Histone deacetylase 9 (Homo sapiens, UniProt Q9UKV0). The data set can be described thus: Inhibition of human recombinant HDAC9. Put shortly:
as §1

Data set [1] deals with T3, Protein deacetylase HDAC6 (Homo sapiens, UniProt Q9UBN7).
T3 sequence (Q9UBN7 whole entry): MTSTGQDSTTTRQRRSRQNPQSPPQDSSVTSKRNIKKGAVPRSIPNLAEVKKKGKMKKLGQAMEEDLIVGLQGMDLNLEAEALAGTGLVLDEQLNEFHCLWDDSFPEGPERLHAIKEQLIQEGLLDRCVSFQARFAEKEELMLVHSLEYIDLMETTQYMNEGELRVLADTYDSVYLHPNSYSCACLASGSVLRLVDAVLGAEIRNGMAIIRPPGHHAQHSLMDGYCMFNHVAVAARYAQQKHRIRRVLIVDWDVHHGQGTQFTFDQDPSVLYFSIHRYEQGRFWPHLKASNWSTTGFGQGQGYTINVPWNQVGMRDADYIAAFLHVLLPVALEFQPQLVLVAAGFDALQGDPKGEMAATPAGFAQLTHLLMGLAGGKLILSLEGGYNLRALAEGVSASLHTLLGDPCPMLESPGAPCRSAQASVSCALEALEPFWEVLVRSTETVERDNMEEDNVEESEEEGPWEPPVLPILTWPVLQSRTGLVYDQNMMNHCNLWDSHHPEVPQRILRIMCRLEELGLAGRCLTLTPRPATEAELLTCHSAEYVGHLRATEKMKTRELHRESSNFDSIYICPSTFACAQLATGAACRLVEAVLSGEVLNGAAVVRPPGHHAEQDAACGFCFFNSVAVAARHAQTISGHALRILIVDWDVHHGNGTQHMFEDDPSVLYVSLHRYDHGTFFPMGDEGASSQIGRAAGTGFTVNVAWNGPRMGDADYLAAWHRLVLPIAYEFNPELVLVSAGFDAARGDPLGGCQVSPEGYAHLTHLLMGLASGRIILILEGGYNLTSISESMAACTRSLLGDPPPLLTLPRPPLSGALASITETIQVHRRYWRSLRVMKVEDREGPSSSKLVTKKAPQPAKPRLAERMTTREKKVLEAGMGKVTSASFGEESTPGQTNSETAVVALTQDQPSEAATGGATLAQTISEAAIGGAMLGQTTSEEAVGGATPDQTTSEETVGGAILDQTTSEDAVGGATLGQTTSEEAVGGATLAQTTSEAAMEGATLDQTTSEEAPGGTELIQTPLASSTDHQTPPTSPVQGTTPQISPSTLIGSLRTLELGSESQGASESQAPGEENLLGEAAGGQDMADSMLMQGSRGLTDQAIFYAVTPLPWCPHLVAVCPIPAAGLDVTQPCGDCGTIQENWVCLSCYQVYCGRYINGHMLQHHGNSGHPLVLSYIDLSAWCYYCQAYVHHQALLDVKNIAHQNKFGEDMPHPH
The data set can be described thus: Inhibition of human recombinant HDAC6. The procedure, abridged:
as §1

Data set [2] concerns the target T4, Protein deacetylase HDAC6 (Homo sapiens) (UniProt Q9UBN7).
T4 sequence (whole entry): T3 sequence (Q9UBN7 whole entry)
Put plainly: Inhibition of HDAC6 in human HeLa cells assessed as acetylation of tubulin after 24 hrs by immunofluorescence assay. Type of data set: cell-based. Put shortly: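 HeLa cells treated 24 h at the indicated doses; tubulin acetylation quantified by immunofluorescence.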

The species named for a further data set is Mus musculus. Put plainly: Inhibition of HDAC in mouse primary forebrain neurons assessed as acetylation of histone H3 lysine 9 at 92.5 uM after 24 hrs by immunofluorescence assay.
The species named for data set [3] is Xenopus laevis. The data set can be described thus: Induction of developmental deffects in frog embryos assessed as loss of anterior structures at 2 mM after 18 hrs. It counts as organism-based. The following applies: in vivo, 2000 µM. The procedure, abridged:
(§2)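 Xenopus laevis embryos exposed in the whole-organism development assay at 2 mM and scored morphologically for loss of anterior structures, shortened anterior–posterior axis, and heart looping and pigment defects; compared with untreated embryos.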

The species entered for data set [4] is Xenopus laevis. Put plainly: Induction of developmental deffects in frog embryos assessed as shortening of anterior-posterior axis at 2 mM after 18 hrs. It counts as organism-based. The settings on record: in vivo, 2000 µM. The procedure, abridged:
as §2

For data set [5], the species on record is Xenopus laevis. The data set can be described thus: Induction of developmental deffects in frog embryos assessed as heart looping and pigment deffects at 2 mM after 18 hrs. It counts as organism-based. The settings on record: in vivo, 2000 µM. Put shortly: as §2

Structures are written as SMILES. Calls of active or inactive are those of the source. The calls are words filed in the database; no cut-off is given here.

Histone deacetylase 1, sequence (Q13547 whole entry, canonical isoform): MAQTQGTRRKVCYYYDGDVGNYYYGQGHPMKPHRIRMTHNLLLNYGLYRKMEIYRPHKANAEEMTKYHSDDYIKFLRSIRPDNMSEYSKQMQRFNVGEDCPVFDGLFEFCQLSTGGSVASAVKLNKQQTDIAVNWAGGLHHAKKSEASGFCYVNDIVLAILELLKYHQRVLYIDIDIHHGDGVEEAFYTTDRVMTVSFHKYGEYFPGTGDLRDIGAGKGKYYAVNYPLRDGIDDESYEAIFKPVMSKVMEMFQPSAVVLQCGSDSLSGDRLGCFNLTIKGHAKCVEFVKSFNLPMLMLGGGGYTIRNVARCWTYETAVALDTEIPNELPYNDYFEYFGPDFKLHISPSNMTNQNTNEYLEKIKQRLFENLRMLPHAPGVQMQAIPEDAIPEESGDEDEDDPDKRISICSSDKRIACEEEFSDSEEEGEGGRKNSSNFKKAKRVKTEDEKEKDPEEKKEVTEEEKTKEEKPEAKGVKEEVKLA
Histone deacetylase 2, sequence (Q92769 whole entry): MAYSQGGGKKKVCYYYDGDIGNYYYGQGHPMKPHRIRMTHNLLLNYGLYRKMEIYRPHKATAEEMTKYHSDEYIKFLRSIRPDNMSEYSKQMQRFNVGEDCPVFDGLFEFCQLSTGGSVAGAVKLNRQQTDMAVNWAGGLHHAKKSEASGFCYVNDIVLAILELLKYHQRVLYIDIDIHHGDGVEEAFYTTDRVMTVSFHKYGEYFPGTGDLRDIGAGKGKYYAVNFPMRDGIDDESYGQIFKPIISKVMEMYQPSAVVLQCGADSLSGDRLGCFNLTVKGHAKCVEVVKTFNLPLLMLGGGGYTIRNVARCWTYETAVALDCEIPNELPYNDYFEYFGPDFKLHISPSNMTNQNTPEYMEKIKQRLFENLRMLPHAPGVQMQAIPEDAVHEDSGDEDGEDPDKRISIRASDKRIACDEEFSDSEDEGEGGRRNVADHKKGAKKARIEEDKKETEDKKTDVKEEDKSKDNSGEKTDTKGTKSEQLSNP
Histone deacetylase 9, sequence (Q9UKV0 whole entry): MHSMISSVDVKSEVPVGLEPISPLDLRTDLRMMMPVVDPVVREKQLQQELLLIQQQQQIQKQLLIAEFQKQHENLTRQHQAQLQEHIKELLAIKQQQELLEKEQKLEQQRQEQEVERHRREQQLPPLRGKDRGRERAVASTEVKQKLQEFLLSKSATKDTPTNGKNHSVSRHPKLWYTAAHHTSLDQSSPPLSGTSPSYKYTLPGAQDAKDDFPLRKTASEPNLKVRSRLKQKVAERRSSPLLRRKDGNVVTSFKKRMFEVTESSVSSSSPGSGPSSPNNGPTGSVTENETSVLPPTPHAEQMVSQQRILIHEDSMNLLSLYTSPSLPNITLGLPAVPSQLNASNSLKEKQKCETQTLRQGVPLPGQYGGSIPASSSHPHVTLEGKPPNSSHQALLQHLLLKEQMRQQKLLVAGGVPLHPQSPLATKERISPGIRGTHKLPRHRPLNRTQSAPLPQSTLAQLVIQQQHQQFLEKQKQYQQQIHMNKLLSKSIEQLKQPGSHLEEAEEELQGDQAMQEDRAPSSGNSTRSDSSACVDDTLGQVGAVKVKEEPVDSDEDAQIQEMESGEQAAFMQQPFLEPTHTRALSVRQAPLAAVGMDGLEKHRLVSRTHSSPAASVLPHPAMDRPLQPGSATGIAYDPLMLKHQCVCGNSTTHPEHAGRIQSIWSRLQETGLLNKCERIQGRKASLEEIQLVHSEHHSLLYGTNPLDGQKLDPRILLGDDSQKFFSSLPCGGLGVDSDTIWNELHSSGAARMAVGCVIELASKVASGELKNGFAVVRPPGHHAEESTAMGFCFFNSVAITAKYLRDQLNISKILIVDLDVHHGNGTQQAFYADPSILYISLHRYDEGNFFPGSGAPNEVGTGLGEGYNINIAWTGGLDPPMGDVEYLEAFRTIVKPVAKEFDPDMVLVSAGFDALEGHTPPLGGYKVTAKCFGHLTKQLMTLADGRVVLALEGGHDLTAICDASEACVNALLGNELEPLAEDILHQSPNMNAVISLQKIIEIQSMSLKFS
Histone deacetylase 4, sequence (P56524 whole entry): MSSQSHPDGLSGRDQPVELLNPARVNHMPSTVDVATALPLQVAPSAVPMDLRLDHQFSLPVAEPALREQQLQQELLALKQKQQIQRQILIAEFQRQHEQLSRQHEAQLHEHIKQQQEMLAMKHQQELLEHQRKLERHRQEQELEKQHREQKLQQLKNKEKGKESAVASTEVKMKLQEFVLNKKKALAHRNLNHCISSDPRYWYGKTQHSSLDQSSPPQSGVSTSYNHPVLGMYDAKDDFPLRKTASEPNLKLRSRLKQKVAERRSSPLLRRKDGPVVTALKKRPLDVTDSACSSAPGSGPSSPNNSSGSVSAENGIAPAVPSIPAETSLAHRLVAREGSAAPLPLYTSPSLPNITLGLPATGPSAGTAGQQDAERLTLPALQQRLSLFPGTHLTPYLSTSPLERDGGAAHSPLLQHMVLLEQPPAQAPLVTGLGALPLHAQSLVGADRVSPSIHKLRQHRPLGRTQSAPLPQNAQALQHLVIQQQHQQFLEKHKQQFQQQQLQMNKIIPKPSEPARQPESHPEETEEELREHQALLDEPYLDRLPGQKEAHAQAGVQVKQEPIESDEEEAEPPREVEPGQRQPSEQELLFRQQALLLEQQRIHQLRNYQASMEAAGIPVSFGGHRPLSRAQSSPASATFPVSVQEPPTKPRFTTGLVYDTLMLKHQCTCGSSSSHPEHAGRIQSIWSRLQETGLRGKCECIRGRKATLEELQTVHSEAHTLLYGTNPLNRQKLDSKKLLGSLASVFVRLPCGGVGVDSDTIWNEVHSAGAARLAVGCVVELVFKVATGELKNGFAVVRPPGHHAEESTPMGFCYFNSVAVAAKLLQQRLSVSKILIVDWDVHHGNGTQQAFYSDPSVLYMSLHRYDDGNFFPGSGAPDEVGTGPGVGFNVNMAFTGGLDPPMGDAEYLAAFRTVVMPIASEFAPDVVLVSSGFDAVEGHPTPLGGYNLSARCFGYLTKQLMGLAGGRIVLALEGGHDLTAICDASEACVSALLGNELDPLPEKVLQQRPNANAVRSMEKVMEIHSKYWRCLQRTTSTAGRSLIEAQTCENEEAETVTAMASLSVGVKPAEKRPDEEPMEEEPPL
Histone deacetylase 5, sequence (Q9UQL6 whole entry): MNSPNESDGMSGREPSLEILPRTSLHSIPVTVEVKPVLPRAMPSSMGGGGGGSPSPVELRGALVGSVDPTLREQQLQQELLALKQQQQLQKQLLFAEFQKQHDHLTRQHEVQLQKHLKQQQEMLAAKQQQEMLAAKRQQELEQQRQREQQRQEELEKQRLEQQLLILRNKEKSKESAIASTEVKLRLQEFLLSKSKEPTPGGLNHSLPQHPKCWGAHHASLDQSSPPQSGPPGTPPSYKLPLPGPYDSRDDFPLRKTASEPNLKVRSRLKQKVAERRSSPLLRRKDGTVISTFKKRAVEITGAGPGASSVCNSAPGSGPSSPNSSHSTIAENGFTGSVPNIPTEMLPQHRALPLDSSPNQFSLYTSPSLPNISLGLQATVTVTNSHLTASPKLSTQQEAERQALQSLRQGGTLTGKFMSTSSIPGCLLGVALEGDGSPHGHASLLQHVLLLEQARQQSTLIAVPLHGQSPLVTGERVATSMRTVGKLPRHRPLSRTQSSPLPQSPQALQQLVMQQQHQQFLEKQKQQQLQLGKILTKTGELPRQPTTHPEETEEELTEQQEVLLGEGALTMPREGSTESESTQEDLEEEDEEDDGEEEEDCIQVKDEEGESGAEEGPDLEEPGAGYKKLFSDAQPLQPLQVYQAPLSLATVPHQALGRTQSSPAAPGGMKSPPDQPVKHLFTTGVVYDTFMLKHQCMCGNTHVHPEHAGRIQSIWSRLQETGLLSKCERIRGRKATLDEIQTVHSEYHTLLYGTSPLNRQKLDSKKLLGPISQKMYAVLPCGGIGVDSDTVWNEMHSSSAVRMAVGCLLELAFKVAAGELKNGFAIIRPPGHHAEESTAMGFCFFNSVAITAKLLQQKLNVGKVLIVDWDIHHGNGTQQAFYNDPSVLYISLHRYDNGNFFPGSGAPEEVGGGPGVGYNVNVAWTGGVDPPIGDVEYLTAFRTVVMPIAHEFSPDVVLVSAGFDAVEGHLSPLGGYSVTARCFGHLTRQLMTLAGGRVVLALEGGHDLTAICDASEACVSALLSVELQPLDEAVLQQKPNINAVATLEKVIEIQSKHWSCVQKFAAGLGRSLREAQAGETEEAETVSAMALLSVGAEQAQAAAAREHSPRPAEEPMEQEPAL
Histone deacetylase 3, sequence (O15379 whole entry): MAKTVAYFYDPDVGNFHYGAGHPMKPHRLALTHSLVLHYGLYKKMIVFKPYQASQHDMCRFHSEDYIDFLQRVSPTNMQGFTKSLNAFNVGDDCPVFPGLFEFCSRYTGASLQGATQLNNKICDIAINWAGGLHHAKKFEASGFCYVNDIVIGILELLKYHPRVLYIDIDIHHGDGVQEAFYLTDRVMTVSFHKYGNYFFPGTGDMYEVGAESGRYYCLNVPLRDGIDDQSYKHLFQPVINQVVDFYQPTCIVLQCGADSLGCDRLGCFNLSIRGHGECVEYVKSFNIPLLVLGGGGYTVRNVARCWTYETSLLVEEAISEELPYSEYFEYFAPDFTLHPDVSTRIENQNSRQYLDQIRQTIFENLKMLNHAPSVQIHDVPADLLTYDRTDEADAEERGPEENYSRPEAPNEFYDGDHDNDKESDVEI

Usually IC50 stands for the concentration at which inhibition is half-maximal. In the case of `CCCC(=O)O` [BUTYRIC ACID], the IC50 at Histone deacetylase 1 was 16 µM; at Histone deacetylase 2, 12 µM; on Histone deacetylase 3, 9 µM; on Histone deacetylase 8, 15 µM; at Histone deacetylase 4 it was greater than 2000 µM; on Histone deacetylase 5 it was greater than 2000 µM. The IC50 (on Histone deacetylase 7; at Histone deacetylase 9; in data set [1]) was greater than 2000 µM in each case. Besides, the inhibition result (in [2]; in the data set filed under Mus musculus) was “inactive” each time.
In the case of `CCCC(=O)NO` [BUTYRYLHYDROXAMIC ACID], the IC50 was 7 µM on Histone deacetylase 1; 9 µM at Histone deacetylase 2; 10 µM on Histone deacetylase 3; 26 µM at Histone deacetylase 8; greater than 2000 µM on Histone deacetylase 4; 360 µM on Histone deacetylase 5. For the same molecule, the IC50 at Histone deacetylase 7 was greater than 1000 µM; at Histone deacetylase 9, greater than 2000 µM; in data set [1], 2 µM. For the same molecule, the inhibition result (in [2]; in the data set filed under Mus musculus) was “Active” each time.
In the case of `O=C(CCCc1ccccc1)NO` [PHENYLBUTYRYLHYDROXAMIC ACID], the IC50 on Histone deacetylase 2 is 0.6 µM; at Histone deacetylase 8, 4 µM; at Histone deacetylase 4 it was 140 µM; on Histone deacetylase 5, 25 µM; on Histone deacetylase 9, 430 µM; in data set [1], 0.5 µM. In addition, the inhibition entry (in data set [2]; in the data set filed under Mus musculus) was “Active” in each case.
On to `CCCC(CCC)C(=O)O` [VALPROIC ACID], for which the IC50 on Histone deacetylase 1 was 39 µM; on Histone deacetylase 4, greater than 2000 µM; on Histone deacetylase 5, greater than 2000 µM; on Histone deacetylase 7, greater than 2000 µM; at Histone deacetylase 9 it was greater than 2000 µM; in data set [1], greater than 2000 µM. For the same molecule, the inhibition result (in data set [2]; in the data set listed under Mus musculus) was “inactive” throughout. Moreover, the Activity entry in the data set listed under Xenopus laevis [3], in the data set listed under Xenopus laevis [4] and in the data set listed under Xenopus laevis [5] was “Toxic” throughout.

These data come from ChEMBL document CHEMBL1671826, “Effect of Inhibiting Histone Deacetylase with Short-Chain Carboxylic Acids and Their Hydroxamic Acid Analogs on Vertebrate Development and Neuronal Chromatin” (ACS Med Chem Lett, 2011).
